Active and inactive are the calls of the source.
Tests used:
Chlamydia trachomatis [1] = test: Antibacterial activity against Chlamydia trachomatis serovar D at 15 uM at pH 7 after 120 mins by MCC assay in presence of sucrose-phosphate-glutamate buffer relative to contro; type: functional, organism-based
How it was run: (§1)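 Compounds and EBs were each diluted in SPG at pH 4, 5.5, 7 or 8 and mixed 1:1, so exposure pH was constant. Five 4-fold dilutions were used (top 60 μM peptide, 30 mM lipid). After 5 or 120 min, the mix was diluted 1:40 in pH 7.5 SPG and plated on McCoy cells. Inclusion counts were compared with a no-drug control at the same pH and time.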

Chlamydia trachomatis [2] = test: Antibacterial activity against Chlamydia trachomatis serovar D at 3.75 uM at pH 4 after 120 mins by MCC assay in presence of sucrose- phosphate-glutamate buffer; type: functional, organism-based; how it was run: as §1
[3] = Cytotoxicity against mouse McCoy cells after 48 hrs at =<60 uM by almar blue assay; type: cell-based
How it was run: (§2)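 Cytotoxicity was tested by running the MCC procedure without inoculum: compound diluted in half with SPG, then diluted 1:40 onto McCoy monolayers and incubated 48 h at 37°C. Read-out by Alamar Blue, MTT and LDH kits. SPG served as negative control and Triton X-100 as positive control. Nontoxic was defined as <10% toxicity in all methods.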

Chlamydia trachomatis [4] = test: Antibacterial activity against Chlamydia trachomatis serovar D at 60.0 - 3.75 uM after 5 mins by MCC assay in presence of human serum albumin relative to control; type: functional, organism-based
How it was run: (§3)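 C. trachomatis serovar EBs (5 × 10⁶ IFU/ml) diluted in 100% VFS (zinc-free for SFS), 100% SFS or 10% HSA, mixed 1:1 with five 4-fold SPG dilutions (final 60 μM/30 mM top; 50% VFS, 50% SFS, 5% HSA). After 5 or 120 min, diluted 1:40, inoculated onto McCoy monolayers. Inclusions stained with anti-LPS/FITC after 36–48 h. Inhibition versus no-drug control in the same fluid; MCC is complete inhibition.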

Chlamydia trachomatis [5] = test: Antibacterial activity against Chlamydia trachomatis serovar L2 at 60.0 -3.75 uM after 120 mins by MCC assay in presence of simulated seminal fluid relative to control; type: functional, organism-based
How it was run: (§4)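 McCoy monolayers seeded 5 × 10⁴ cells/well the day before. Five 4-fold dilutions in SPG (from 120 μM, 60 μM final) mixed 1:1 with EBs (5 × 10⁶ IFU/ml) in VFS, SFS or HSA, giving final 50% VFS, 50% SFS or 5% HSA. After exposure, mix diluted 1:40 in SPG, then inoculated. Inhibition is relative to a no-drug control in the same fluid and exposure time.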

Chlamydia trachomatis [6] = test: Antibacterial activity against Chlamydia trachomatis serovar D at 60.0 - 3.75 uM after 5 mins by MCC assay in presence of simulated seminal fluid relative to control; type: functional, organism-based; how it was run: as §3
Chlamydia trachomatis [7] = test: Antibacterial activity against Chlamydia trachomatis serovar D at 3.75 uM at pH 7 after 120 mins by MCC assay in presence of sucrose-phosphate-glutamate buffer relative to contro; type: functional, organism-based; how it was run: as §1
Chlamydia trachomatis [8] = test: Antibacterial activity against Chlamydia trachomatis serovar E at 60.0 - 3.75 uM after 5 mins by MCC assay in presence of simulated vaginal fluid relative to control; type: functional, organism-based; how it was run: as §3
Chlamydia trachomatis [9] = test: Antibacterial activity against Chlamydia trachomatis serovar E at 60.0 - 3.75 uM after 120 mins by MCC assay in presence of simulated seminal fluid relative to control; type: functional, organism-based; how it was run: as §3
Chlamydia trachomatis [10] = test: Antibacterial activity against Chlamydia trachomatis serovar D at 15 uM at pH 4 after 120 mins by MCC assay in presence of sucrose- phosphate-glutamate buffer; type: functional, organism-based; how it was run: as §1
Chlamydia trachomatis [11] = test: Antibacterial activity against Chlamydia trachomatis serovar L2 at 3.75 uM at pH 4 after 120 mins by MCC assay in presence of sucrose-phosphate-glutamate buffer relative to control; type: functional, organism-based; how it was run: as §1
Chlamydia trachomatis [12] = test: Antibacterial activity against Chlamydia trachomatis serovar D at 15 uM at pH 7 after 120 mins by MCC assay in presence of sucrose- phosphate-glutamate buffer; type: functional, organism-based; how it was run: as §1
Chlamydia trachomatis [13] = test: Antibacterial activity against Chlamydia trachomatis serovar E at 60.0 -3.75 uM after 120 mins by MCC assay in presence of human serum albumin relative to control; type: functional, organism-based; how it was run: as §3
Chlamydia trachomatis [14] = test: Antibacterial activity against Chlamydia trachomatis serovar E at 60.0 -3.75 uM after 5 mins by MCC assay in presence of human serum albumin relative to control; type: functional, organism-based; how it was run: as §3
Chlamydia trachomatis [15] = test: Antibacterial activity against Chlamydia trachomatis serovar D at 60.0 - 3.75 uM after 5 mins by MCC assay in presence of simulated vaginal fluid relative to control; type: functional, organism-based; how it was run: as §3
Chlamydia trachomatis [16] = test: Antibacterial activity against Chlamydia trachomatis serovar L2 at => 3.13 uM after 120 mins relative to control; type: functional
Chlamydia trachomatis [17] = test: Antibacterial activity against Chlamydia trachomatis serovar L2 at 60.0 - 3.75 uM after 5 mins by MCC assay in presence of human serum albumin relative to control; type: functional, organism-based; how it was run: as §4
Chlamydia trachomatis [18] = test: Antibacterial activity against Chlamydia trachomatis serovar L2 at 60.0 -3.75 uM after 5 mins by MCC assay in presence of simulated seminal fluid relative to control; type: functional, organism-based; how it was run: as §4
Chlamydia trachomatis [19] = test: Antibacterial activity against Chlamydia trachomatis serovar L2 at 60.0 - 3.75 uM after 120 mins by MCC assay in presence of human serum albumin relative to control; type: functional, organism-based; how it was run: as §3
Chlamydia trachomatis [20] = test: Antibacterial activity against Chlamydia trachomatis serovar L2 at => 3.13 uM after 5 mins relative to control; type: functional
Chlamydia trachomatis [21] = test: Antibacterial activity against Chlamydia trachomatis serovar L2 at 60.0 - 3.75 uM after 120 mins by MCC assay in presence of simulated vaginal fluid relative to control; type: functional, organism-based; how it was run: as §3
Chlamydia trachomatis [22] = test: Antibacterial activity against Chlamydia trachomatis serovar D at 60.0 - 3.75 uM after 120 mins by MCC assay in presence of simulated vaginal fluid relative to control; type: functional, organism-based; how it was run: as §3
Chlamydia trachomatis [23] = test: Antibacterial activity against Chlamydia trachomatis serovar L2 at 15 uM at pH 7 after 120 mins by MCC assay in presence of sucrose-phosphate-glutamate buffer relative to control; type: functional, organism-based; how it was run: as §1
Chlamydia trachomatis [24] = test: Antibacterial activity against Chlamydia trachomatis serovar E at 60.0 - 3.75 uM after 5 mins by MCC assay in presence of simulated seminal fluid relative to control; type: functional, organism-based; how it was run: as §3
[25] = Cytotoxicity against mouse McCoy cells after 48 hrs at =<60 uM by MTT assay; type: cell-based; how it was run: as §2
Chlamydia trachomatis [26] = test: Antibacterial activity against Chlamydia trachomatis serovar D at 60.0 - 3.75 uM after 120 mins by MCC assay in presence of human serum albumin relative to control; type: functional, organism-based; how it was run: as §3
Chlamydia trachomatis [27] = test: Antibacterial activity against Chlamydia trachomatis serovar L2 at 50 uM after 5 mins relative to control; type: functional; conditions: serovar L2, 5 min
How it was run: (§5)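 Serovar L2 EBs (5 × 10⁶ IFU/ml in SPG, pH 7.5) mixed 1:1 with ten 2-fold SPG dilutions (final 50 μM top peptide, 25 mM lipid), exposed 5 or 120 min, diluted 1:40, plated on McCoy cells; fixed with methanol after 36–48 h, anti-LPS/FITC stained. Triplicate wells, three fields each, three independent days; percent inhibition versus no-drug control ± SD.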

Chlamydia trachomatis [28] = test: Antibacterial activity against Chlamydia trachomatis serovar D at 60.0 - 3.75 uM after 120 mins by MCC assay in presence of simulated seminal fluid relative to control; type: functional, organism-based; how it was run: as §3
Chlamydia trachomatis [29] = test: Antibacterial activity against Chlamydia trachomatis serovar L2 at 3.75 uM at pH 7 after 120 mins by MCC assay in presence of sucrose-phosphate-glutamate buffer relative to control; type: functional, organism-based; how it was run: as §1
Chlamydia trachomatis [30] = test: Antibacterial activity against Chlamydia trachomatis serovar E at 60.0 - 3.75 uM after 120 mins by MCC assay in presence of simulated vaginal fluid relative to control; type: functional, organism-based; how it was run: as §3
Chlamydia trachomatis [31] = test: Antibacterial activity against Chlamydia trachomatis serovar L2 at 60.0 - 3.75 uM after 5 mins by MCC assay in presence of simulated vaginal fluid relative to control; type: functional, organism-based; how it was run: as §4
Chlamydia trachomatis [32] = test: Antibacterial activity against Chlamydia trachomatis serovar L2 at 50 uM after 120 mins relative to control; type: functional; conditions: serovar L2, 2 h; how it was run: as §5

H-RRWVRRVRRWVRRVVRVVRRWVRR-OH
Activity (Chlamydia trachomatis [1]): inactive
Activity (Chlamydia trachomatis [2]): inactive
Activity [3]: Non-toxic
Activity (Chlamydia trachomatis [4]): inactive
Activity (Chlamydia trachomatis [5]): inactive
Activity (Chlamydia trachomatis [6]): inactive
Activity (Chlamydia trachomatis [7]): inactive
Activity (Chlamydia trachomatis [8]): inactive
Activity (Chlamydia trachomatis [9]): inactive
Activity (Chlamydia trachomatis [10]): inactive
Activity (Chlamydia trachomatis [11]): inactive
Activity (Chlamydia trachomatis [12]): inactive
Activity (Chlamydia trachomatis [13]): inactive
Activity (Chlamydia trachomatis [14]): inactive
Activity (Chlamydia trachomatis [15]): inactive
Activity (Chlamydia trachomatis [16]): >97%
Activity (Chlamydia trachomatis [17]): inactive
Activity (Chlamydia trachomatis [18]): inactive
Activity (Chlamydia trachomatis [19]): inactive
Activity (Chlamydia trachomatis [20]): >56%
Activity (Chlamydia trachomatis [21]): inactive
Activity (Chlamydia trachomatis [22]): inactive
Activity (Chlamydia trachomatis [23]): inactive
Activity (Chlamydia trachomatis [24]): inactive
Activity [25]: Non-toxic
Activity (Chlamydia trachomatis [26]): inactive
inhibition at 50 µM (Chlamydia trachomatis [27]): 89.3%
Activity (Chlamydia trachomatis [28]): inactive
Activity (Chlamydia trachomatis [29]): inactive
Activity (Chlamydia trachomatis [30]): inactive
Activity (Chlamydia trachomatis [31]): inactive
inhibition at 50 µM (Chlamydia trachomatis [32]): 99.9%

From ChEMBL document CHEMBL1212805, “Evaluation of WLBU2 peptide and 3-O-octyl-sn-glycerol lipid as active ingredients for a topical microbicide formulation targeting Chlamydia trachomatis” (Antimicrob Agents Chemother, 2010)
